Results on 22 molecules are retold here after ChEMBL document CHEMBL1795210, “Synthesis and screening of (E)-1-(β-D-galactopyranosyl)-4-(aryl)but-3-ene-2-one against Mycobacterium tuberculosis” (2011).

Converted amounts (≈) assume the structure as drawn. Bounds are passed on as bounds.

In this test the test system is Mycobacterium tuberculosis. Briefly: Antimicrobial activity against Mycobacterium tuberculosis H37Rv after 28 days by agar dilution method. The following applies: 672 h. Type of test: functional. The gist of the method:
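Agar dilution on Middlebrook 7H11 with OADC supplement. Compound serially diluted into the agar, […]. H37Rv inoculum from fresh 7H11 slants, set to 1 mg/mL wet weight in 0.05% Tween 80 saline, diluted 10^2 to about 10^7 cfu/mL; 5 µL spotted per tube. Incubated at 37 C, read at 28 days. MIC = lowest concentration giving complete growth inhibition.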
Background: In agar dilution, organisms are placed on agar that contains the substance at set levels.

Turning to `COc1ccc(-c2ccc(/C=C/C(=O)C[C@@H]3O[C@H](CO)[C@H](O)[C@H](O)[C@H]3O)o2)cc1Cl`, the lowest concentration to inhibit growth (MIC) was 3.13 µg/mL (≈ 7.13 µM). Take `COc1c(O)cc(/C=C/C(=O)C[C@@H]2O[C@H](CO)[C@H](O)[C@H](O)[C@H]2O)cc1[N+](=O)[O-]`: 1.56 µg/mL (≈ 3.91 µM) was the least that counted as inhibitory (MIC). Turning to `NNC(=O)c1ccncc1` [ISONIAZID], 0.05 µg/mL (≈ 0.365 µM) was the least that counted as inhibitory (MIC).

Consider `O=C(/C=C/c1ccc(N(CCO)CCO)cc1)C[C@@H]1O[C@H](CO)[C@H](O)[C@H](O)[C@H]1O`, for which the lowest concentration to inhibit growth (MIC) was 6.25 µg/mL (≈ 15.2 µM).

Consider `COc1cc(OC)c(/C=C/C(=O)C[C@@H]2O[C@H](CO)[C@H](O)[C@H](O)[C@H]2O)c(OC)c1`, for which the MIC (usually the smallest concentration in the dilution series that meets the test's criterion for growth inhibition) was found to be 6.25 µg/mL (≈ 15.7 µM).

With `O=C(/C=C/c1ccc2cccc(O)c2n1)C[C@@H]1O[C@H](CO)[C@H](O)[C@H](O)[C@H]1O`, 3.13 µg/mL (≈ 8.34 µM) was the least that counted as inhibitory (MIC). Compared with the last molecule, the MIC is about 2-fold lower. In turn, `O=C(/C=C/c1ccc(C(=O)O)cc1)C[C@@H]1O[C@H](CO)[C@H](O)[C@H](O)[C@H]1O` showed an MIC of 1.56 µg/mL (≈ 4.43 µM).

As to `COc1cc(/C=C/C(=O)C[C@@H]2O[C@H](CO)[C@H](O)[C@H](O)[C@H]2O)cc(OC)c1OC`, it took 6.25 µg/mL (≈ 15.7 µM) to inhibit growth (MIC). In the case of `CC[C@@H](CO)NCCN[C@@H](CC)CO` [ETHAMBUTOL] it was 1.56 µg/mL (≈ 7.64 µM).

For the molecule `C#Cc1ccccc1/C=C/C(=O)C[C@@H]1O[C@H](CO)[C@H](O)[C@H](O)[C@H]1O`, the MIC was above 12.5 µg/mL. In turn, `O=C(/C=C/c1ccc(-c2ccccc2)cc1)C[C@@H]1O[C@H](CO)[C@H](O)[C@H](O)[C@H]1O` returned a minimal inhibitory concentration (MIC) of 6.25 µg/mL (≈ 16.3 µM). Regarding `O=C(/C=C/c1cnc2ccccc2c1)C[C@@H]1O[C@H](CO)[C@H](O)[C@H](O)[C@H]1O`, the MIC was 6.25 µg/mL (≈ 17.4 µM).

For `O=C(/C=C/c1ccc2ccccc2n1)C[C@@H]1O[C@H](CO)[C@H](O)[C@H](O)[C@H]1O`, the MIC came out at 3.13 µg/mL (≈ 8.71 µM). In the case of `COc1ccc(/C=C/C(=O)C[C@@H]2O[C@H](CO)[C@H](O)[C@H](O)[C@H]2O)cc1Br` it was above 12.5 µg/mL; in that of `O=C(/C=C/c1cc(C(F)(F)F)ccc1C(F)(F)F)C[C@@H]1O[C@H](CO)[C@H](O)[C@H](O)[C@H]1O`, 12.5 µg/mL (≈ 28.1 µM); in that of `O=C(/C=C/c1ccc2c(c1)OCO2)C[C@@H]1O[C@H](CO)[C@H](O)[C@H](O)[C@H]1O`, 1.56 µg/mL (≈ 4.43 µM). In the case of `CO[C@H]1/C=C/O[C@@]2(C)Oc3c(C)c(O)c4c(O)c(c(/C=N/N5CCN(C)CC5)c(O)c4c3C2=O)NC(=O)/C(C)=C\C=C\[C@H](C)[C@H](O)[C@@H](C)[C@@H](O)[C@@H](C)[C@H](OC(C)=O)[C@@H]1C` [RIFAMPIN], the lowest concentration to inhibit growth (MIC) was 0.1 µg/mL (≈ 0.122 µM). `O=C(/C=C/c1ccc(-c2ccccc2[N+](=O)[O-])o1)C[C@@H]1O[C@H](CO)[C@H](O)[C@H](O)[C@H]1O` showed an MIC above 12.5 µg/mL.

`C=Cc1cccc(/C=C/C(=O)C[C@@H]2O[C@H](CO)[C@H](O)[C@H](O)[C@H]2O)c1` displayed an MIC of 3.13 µg/mL (≈ 9.36 µM).

The molecule `O=C(/C=C/c1ccc(-c2ccc(Cl)cc2[N+](=O)[O-])o1)C[C@@H]1O[C@H](CO)[C@H](O)[C@H](O)[C@H]1O` yielded an MIC above 12.5 µg/mL.

`O=C(/C=C/c1ccc(CO)o1)C[C@@H]1O[C@H](CO)[C@H](O)[C@H](O)[C@H]1O` registered an MIC of 1.56 µg/mL (≈ 4.75 µM). Take `CN(C)c1ccc(/C=C/C(=O)C[C@@H]2O[C@H](CO)[C@H](O)[C@H](O)[C@H]2O)cc1`: the MIC was found to be 1.56 µg/mL (≈ 4.44 µM).
